{"source": "ChEMBL document CHEMBL5705892", "about": "“MK-2206, an allosteric Akt inhibitor, enhances antitumor efficacy by standard chemotherapeutic agents or molecular targeted drugs in vitro and in vivo” (Mol Cancer Ther, 2010)", "key": {"[1]": {"assay": "Toxicity in human NCI-H460 cells xenografted CD1 nude mouse assessed as body weight loss at 120 mg/kg, po administered 3 times per week for 2 weeks in presence of gemcitabine measured during compound dosing relative to control", "assay_type": "organism-based", "conditions": "in vivo, 336 h", "procedure,_shortened": "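CD1-nude mice with s.c. NCI-H460 xenografts, randomized at mean 0.2 cm³, n=5/group, dosing from day 8 post-implant. Body weight compared with vehicle-only controls.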"}, "A2780 [2]": {"test_system": "A2780", "assay": "Synergistic antiproliferative activity against human A2780 cells assessed as combination index at ED90 measured after 72 hrs in presence of doxorubicin by celltiter-glo assay", "assay_type": "functional", "procedure,_shortened": "(§1)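 Cells were seeded at 2–3 × 10³ per well in RPMI 1640 with 10% FBS. At 24 h, MK-2206 and the partner drug were added simultaneously at constant concentration ratios spanning each agent's IC₅₀, for 72 h. Growth was read as cellular ATP by CellTiter-Glo. CI was taken from median-effect plots of each agent alone and in combination (Chou–Talalay), at ED₅₀, ED₇₅ and ED₉₀.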"}, "NCI-H460 [3]": {"test_system": "NCI-H460", "assay": "Synergistic antiproliferative activity against human NCI-H460 cells assessed as combination index at ED75 measured after 72 hrs in presence of carboplatin by celltiter-glo assay", "assay_type": "functional"}, "HCC70 [4]": {"test_system": "HCC70", "assay": "Synergistic antiproliferative activity against lapatinib pretreated human HCC70 cells assessed as combination index at ED90 measured after 72 hrs by celltiter-glo assay", "assay_type": "functional"}, "HCC827": {"test_system": "HCC827", "assay": "Synergistic antiproliferative activity against human HCC827 cells assessed as combination index at ED75 measured after 72 hrs in presence of erlotinib by celltiter-glo assay", "assay_type": "functional", "procedure,_shortened": "(§2)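 Cells grown in RPMI 1640 with 10% heat-inactivated FBS at 37°C, 5% CO₂. Seeded at 2 to 3 × 10³ per well; drugs added 24 h later. […] Viability read as cellular ATP by CellTiter-Glo. CI calculated by Chou–Talalay from median-effect plots at ED50, ED75 and ED90.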"}, "NCI-H1299": {"test_system": "NCI-H1299", "assay": "Synergistic antiproliferative activity against human NCI-H1299 cells assessed as combination index at ED75 measured after 72 hrs in presence of erlotinib by celltiter-glo assay", "assay_type": "functional"}, "MDA-MB-468": {"test_system": "MDA-MB-468", "assay": "Synergistic antiproliferative activity against human MDA-MB-468 cells assessed as combination index at ED90 measured after 96 hrs in presence of lapatinib by celltiter-glo assay", "assay_type": "functional"}, "NCI-H460 [5]": {"test_system": "NCI-H460", "assay": "Synergistic antiproliferative activity against human NCI-H460 cells assessed as combination index at ED50 measured after 72 hrs in presence of doxorubicin by celltiter-glo assay", "assay_type": "functional"}, "BT-474": {"test_system": "BT-474", "assay": "Synergistic antiproliferative activity against human BT-474 cells assessed as combination index at ED50 measured after 72 hrs in presence of docetaxel by celltiter-glo assay", "assay_type": "functional", "procedure,_shortened": "as §2"}, "NCI-H292": {"test_system": "NCI-H292", "assay": "Antitumor activity against human NCI-H292 cells xenografted in CD-1 mouse assessed as tumor growth suppression at 360 mg/kg, po administered once a week for 2 weeks starting 2 hrs post-erlotinib treatment and measured twice a week during compound dosing by caliper method", "assay_type": "functional, organism-based", "procedure,_shortened": "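Female CD1-nude mice carried s.c. NCI-H292 cells in Matrigel/PBS and were randomized at 0.2 cm³, n = 5. […] MK-2206 (30% Captisol) was given 2 h later at 120 mg/kg po on days 0, 2, 4, 7, 9, 11, or at 360 mg/kg on days 0 and 7. Control received vehicle. Caliper volume twice weekly.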"}, "A2780 [6]": {"test_system": "A2780", "assay": "Synergistic antiproliferative activity against human A2780 cells assessed as combination index at ED50 measured after 72 hrs in presence of gemcitabine by celltiter-glo assay", "assay_type": "functional", "procedure,_shortened": "as §1"}, "HCC70 [7]": {"test_system": "HCC70", "assay": "Synergistic antiproliferative activity against human HCC70 cells assessed as combination index at ED50 measured after 72 hrs in presence of lapatinib by celltiter-glo assay", "assay_type": "functional", "procedure,_shortened": "as §2"}, "NCI-H23": {"test_system": "NCI-H23", "assay": "Synergistic antiproliferative activity against human NCI-H23 cells assessed as combination index at ED50 measured after 72 hrs in presence of erlotinib by celltiter-glo assay", "assay_type": "functional"}, "[8]": {"assay": "Toxicity in human NCI-H292 cells xenografted CD-1 mouse assessed as death at 360 mg/kg, po administered once a week for 2 weeks starting 2 hrs post-erlotinib treatment and measured during compound dosing", "assay_type": "organism-based", "conditions": "in vivo, 336 h", "procedure,_shortened": "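NCI-H292 cells in 50% Matrigel/PBS injected s.c. into flank of female CD1-nude mice; dosing began after 2 wk at mean tumour 0.2 cm³, n = 5/group. […] Body weight and signs monitored; treatment ended day 16.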"}, "NCI-H460 [9]": {"test_system": "NCI-H460", "assay": "Synergistic antiproliferative activity against human NCI-H460 cells assessed as combination index at ED50 measured after 72 hrs in presence of gemcitabine by celltiter-glo assay", "assay_type": "functional"}, "[10]": {"target": "RAC-alpha serine/threonine-protein kinase (Homo sapiens) (UniProt P31749)", "sequence (P31749 whole entry)": "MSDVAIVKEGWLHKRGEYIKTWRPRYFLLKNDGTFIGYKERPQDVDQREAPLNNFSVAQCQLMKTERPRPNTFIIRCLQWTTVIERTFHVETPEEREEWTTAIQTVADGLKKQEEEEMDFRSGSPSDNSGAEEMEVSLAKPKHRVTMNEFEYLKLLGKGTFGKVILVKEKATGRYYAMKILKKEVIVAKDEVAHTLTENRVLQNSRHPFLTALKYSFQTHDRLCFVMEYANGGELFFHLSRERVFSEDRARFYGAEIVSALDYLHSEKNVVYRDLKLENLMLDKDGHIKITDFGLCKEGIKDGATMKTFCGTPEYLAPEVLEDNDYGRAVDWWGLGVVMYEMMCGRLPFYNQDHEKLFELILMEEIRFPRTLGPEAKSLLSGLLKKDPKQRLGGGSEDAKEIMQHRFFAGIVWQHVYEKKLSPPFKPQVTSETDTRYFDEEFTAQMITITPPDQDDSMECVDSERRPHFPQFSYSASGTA", "assay": "Inhibition of AKT in human HCC827 cells assessed as reduction in AKT phosphorylation at S473 residue at 5 umol/L measured after 5 hrs in presence of erlotinib by Western blot analysis", "assay_type": "cell-based", "conditions": "dose 5.0 µmol/L"}, "SK-OV-3 [11]": {"test_system": "SK-OV-3", "assay": "Antiproliferative activity against human SK-OV-3 cells assessed as reduction in cell proliferation measured after 72 hrs by celltiter-glo assay", "assay_type": "functional, cell-based", "conditions": "SK-OV-3, 72 h", "procedure,_shortened": "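Cells in RPMI 1640 with 10% heat-inactivated FBS at 37°C and 5% CO₂ were seeded at 2 to 3 × 10³ per well. […] Growth was read as cellular ATP by CellTiter-Glo.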"}, "SK-OV-3 [12]": {"test_system": "SK-OV-3", "assay": "Synergistic antiproliferative activity against human SK-OV-3 cells assessed as combination index at ED75 measured after 96 hrs in presence of lapatinib by celltiter-glo assay", "assay_type": "functional"}, "SK-OV-3 [13]": {"test_system": "SK-OV-3", "assay": "Synergistic antiproliferative activity against human SK-OV-3 cells assessed as combination index at ED90 measured after 72 hrs in presence of lapatinib by celltiter-glo assay", "assay_type": "functional"}, "[14]": {"assay": "Toxicity in human PC-3 cells xenografted CD1 nude mouse assessed as body weight loss at 120 mg/kg, po administered 3 times per week for 2 weeks starting 24 hrs post docetaxel treatment and measured on day 15", "assay_type": "organism-based", "conditions": "in vivo, 360 h, time 15 day", "procedure,_shortened": "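Male CD1-nude mice with s.c. PC-3 tumours (50% Matrigel/50% PBS, left flank), randomized at mean 0.2 cm³, n=5/group, treated from 25 d post-implant. Body weight monitored versus vehicle-only controls.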"}, "SK-BR-3": {"test_system": "SK-BR-3", "assay": "Synergistic antiproliferative activity against human SK-BR-3 cells assessed as combination index at ED75 measured after 72 hrs in presence of lapatinib by celltiter-glo assay", "assay_type": "functional"}, "NCI-H661": {"test_system": "NCI-H661", "assay": "Induction of apoptosis in human NCI-H661 cells assessed as fold induction of capsase-3/7 activity measured after 24 to 48 hrs in presence of gemcitabine by caspase-glo 3/7 assay", "assay_type": "functional", "conditions": "time 24-48 hrs"}, "NCI-H441": {"test_system": "NCI-H441", "assay": "Induction of apoptosis in human NCI-H441 cells assessed as fold induction of capsase-3/7 activity measured after 24 to 48 hrs in presence of carboplatin by caspase-glo 3/7 assay", "assay_type": "functional", "conditions": "time 24-48 hrs"}, "NCI-H1993": {"test_system": "NCI-H1993", "assay": "Synergistic antiproliferative activity against human NCI-H1993 cells assessed as combination index at ED25 to ED90 measured after 72 hrs in presence of carboplatin by celltiter-glo assay", "assay_type": "functional"}, "NCI-H460 [15]": {"test_system": "NCI-H460", "assay": "Synergistic antiproliferative activity against human NCI-H460 cells assessed as combination index at ED25 to ED90 measured after 72 hrs in presence of gemcitabine by celltiter-glo assay", "assay_type": "functional"}}, "note": "Active and inactive are the calls of the source. No cut-off for these calls is given here.", "data": [{"smiles": "Cl.NC1(c2ccc(-c3nc4ccn5c(=O)[nH]nc5c4cc3-c3ccccc3)cc2)CCC1", "values": [{"measurement": "Activity", "setting": "[1]", "value": 7, "unit": "%"}, {"measurement": "CI90", "setting": "A2780 [2]", "value": 0.27}, {"measurement": "CI75", "setting": "NCI-H460 [3]", "value": 0.3}, {"measurement": "CI90", "setting": "HCC70 [4]", "value": 0.18}, {"measurement": "CI75", "setting": "HCC827", "value": 0.18}, {"measurement": "CI75", "setting": "NCI-H1299", "value": 0.31}, {"measurement": "CI90", "setting": "MDA-MB-468", "value": 0.18}, {"measurement": "CI50", "setting": "NCI-H460 [5]", "value": 0.27}, {"measurement": "CI50", "setting": "BT-474", "value": 1}, {"measurement": "Activity", "setting": "NCI-H292", "value": "Active"}, {"measurement": "CI50", "setting": "A2780 [6]", "value": 0.57}, {"measurement": "CI50", "setting": "HCC70 [7]", "value": 0.46}, {"measurement": "CI50", "setting": "NCI-H23", "value": 0.32}, {"measurement": "Activity", "setting": "[8]", "value": "Non-Toxic"}, {"measurement": "CI50", "setting": "NCI-H460 [9]", "value": 0.33}, {"measurement": "inhibition", "setting": "[10]", "value": "Active"}, {"measurement": "IC50", "setting": "SK-OV-3 [11]", "value": 5.1, "unit": "µM"}, {"measurement": "CI75", "setting": "SK-OV-3 [12]", "value": 0.18}, {"measurement": "CI90", "setting": "SK-OV-3 [13]", "value": 0.25}, {"measurement": "Activity", "setting": "[14]", "value": "Non-Toxic"}, {"measurement": "CI75", "setting": "SK-BR-3", "value": 0.19}, {"measurement": "fold change (FC)", "setting": "NCI-H661", "value": 1.3}, {"measurement": "fold change (FC)", "setting": "NCI-H441", "value": 2.3}, {"measurement": "CI", "setting": "NCI-H1993", "value": 0.44}, {"measurement": "CI", "setting": "NCI-H460 [15]", "value": 0.33}]}]}
